ChEMBL document CHEMBL4513216, “Probing the Open Global Health Chemical Diversity Library for Multistage-Active Starting Points for Next-Generation Antimalarials” (ACS Infect Dis, 2020)

Test: Toxicity liver stage against HepG2, at 10uM
Type: cell-based
Set-up: test concentration 10 uM, cell line HepG2-A16-CD81EGFP
Conditions: human, HepG2-A16-CD81EGFP cells; read-out: INHIBITION
How it was run: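 Uninfected HepG2-A16-CD81EGFP cells, 3 × 10^3 per well, 1536-well, plated on prespotted compound at 10 μM final, parasite-free screening media added to match infected plates; puromycin 10 μM positive, DMSO 0.5% negative; run in parallel with 48 h PbLuc assay at 37 °C, 5% CO2; viability by CellTiter-Glo luminescence, normalized to controls.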

| SMILES | cytotoxicity at 10 µM [%] |
| --- | --- |
| COc1cccc(OCCNCc2ccccc2)c1 | 10.7 |
| COCCN1C(=O)CO[C@H]2CN(CCCc3ccccc3)C[C@H]21 | 52.8 |
| CCC(C)[C@H](NC(=O)c1ccc(F)cc1-n1cnnn1)C(=O)OC (stereo partly drawn) | 5.55 |
| COc1ccc(-c2n[nH]c(C)c2CC(=O)N2CCOCC2)cc1 | -14.2 |
| Cc1nnc(C2CCN(C(=O)c3ccc4nccnc4c3)CC2)s1 | 5.05 |
| O=C(Cc1ccccc1Cl)Nc1cnn(C2CCOC2)c1 (stereo not drawn) | 2.63 |
| CC(=O)N1CCC2(CCN(CC3CCCCC3)C2)CC1 | 2.05 |
| CN(C)CCN1C(=O)CCC12CCCN(C(=O)CC1CC1)CC2 (stereo not drawn) | -1.48 |
| Cn1cccc1C(=O)N1CC[C@@H]2[C@@H]1CC(=O)N2CC1CCOCC1 | -2.82 |
| O=C(C1CCOC1)N1CCc2ncnc(NC3CCC3)c2CC1 (stereo not drawn) | -151 |
| c1ccc(COC[C@H]2CC[C@H]3[C@H](CCN3Cc3ccco3)O2)nc1 | -144 |
| COCCNCc1ccc(OCC(=O)NC(C)(C)C)cc1 | -8.08 |
| COCC(=O)NC(Cc1cc(N(C)C)nc(C2CC2)n1)c1ccccc1 (stereo not drawn) | 3.03 |
| C=Cn1ncc(CN2C[C@@H]3CCCN3C[C@H]2Cc2ccccc2)c1C | -18.5 |
| CCc1cc(O)nc(C2CCCN2C(=O)c2cc(CC)on2)n1 (stereo not drawn) | -12.6 |
| NC(=O)CN1CCCC1c1csc(Nc2cnccn2)n1 (stereo not drawn) | -11.2 |
| O=c1oc2ccccc2n1CCN(CC1CCOC1)C1CC1 (stereo not drawn) | 4.78 |
| CCN(C)S(=O)(=O)N1CCC(C(O)c2ccc(F)cc2)CC1 (stereo not drawn) | -22 |
| O[C@@H]1CN(Cc2cc(Cl)cc3cccnc23)C[C@@H]1O | 0.342 |
| CC(C)c1nnc2n1CC(CNC/C=C/c1ccccc1)CC2 (stereo not drawn) | 3.76 |
| COCCN1CCN(CC2CCCCO2)CC1 (stereo not drawn) | 6.29 |
| N#Cc1cccnc1NCc1cccnc1N1CCCCC1 | -48.3 |
| CCCC(=O)NCc1cccc(C(=O)OC)c1 | 5.99 |

| SMILES | cytotoxicity at 10 µM [%] |
| --- | --- |
| O=C(NCCc1nnc[nH]1)Nc1cccc(SC(F)F)c1 | -42.4 |
| Cc1nc(C)c(S(=O)(=O)NC(=O)c2sccc2C)s1 | 0.25 |
| COCc1nc(CNc2cc(C)on2)cs1 | 4.05 |
| CCOc1cccc(C(=O)N(CCC#N)Cc2ccccn2)c1 | 5.42 |
| CCC(CNC(=O)c1ccco1)N1CCc2ccccc2C1 (stereo not drawn) | 18.3 |
| CN(Cc1ccc(C#N)cc1)C(=O)c1ccnc(OC2CCC2)c1 | 7.59 |
| COc1c(CNCc2cccnc2N2CCN(C)CC2)c(C)nn1C | -134 |
| COc1cccc(C2CCCN2Cc2nnnn2C2CC2)c1 (stereo not drawn) | 4.17 |
| CCNc1ncc(C(=O)Nc2nnc(N3CCCCC3)[nH]2)s1 | -12.4 |
| CCNC(=O)N1CCC(NC(=O)NCCc2ccc(C)cc2C)C1 (stereo not drawn) | -44.6 |
| Cn1cc(N2CCCC(SCc3nc(C4CC4)no3)C2=O)cn1 (stereo not drawn) | 21.8 |
| Cc1cc(NC(=O)CN(CC(C)O)c2ccccc2)on1 (stereo not drawn) | -2.15 |
| CC(C)c1nnc(NC(=O)Cc2ccc(F)cc2)[nH]1 | -8 |
| Cc1ccc(OCC(C)NS(=O)(=O)N(C)C)cc1 (stereo not drawn) | 8.81 |
| CS(=O)(=O)NCCN(CCCO)C1CCc2ccccc21 (stereo not drawn) | 3.09 |
| COc1ccc(-c2noc(C(CC(C)C)N3CCCCC3=O)n2)cn1 (stereo not drawn) | -54.2 |
| N#CCSCCCN1CCC(C(=O)N2CCCCCC2)CC1 | 5.37 |
| O=C(CN1CCC(C(=O)c2cc(F)ccc2F)CC1)NC1CCCC1 | 4.93 |
| CCOC1CCC2(CCN(C(=O)c3c[nH]cn3)CC2)c2ccccc21 (stereo not drawn) | 7.5 |
| Cc1noc([C@H]2CC[C@@H]3[C@@H](CCN3c3ncccn3)O2)n1 | 3.06 |
| CC(C)Nc1ncnc2c1CCN(C(=O)NCc1cccc(F)c1)CC2 | -110 |
| CC(=O)N1CCC(c2nnc3ccc(C(=O)NCC(C)C)cn23)C1 (stereo not drawn) | -108 |
| COc1nn(C)c2c1CCCN(C(=O)c1cscn1)C2 | -97.2 |

| SMILES | cytotoxicity at 10 µM [%] |
| --- | --- |
| CNC(=O)[C@@]12CCO[C@@H]1CCN(S(=O)(=O)c1ccccc1F)C2 | -71.2 |
| COCCC(=O)N1CCn2c(COCC3CC3)cnc2C1C (stereo not drawn) | 4.17 |
| O=C(CO)N1CCc2onc(Cn3cccn3)c2C1 | 0.436 |
| COc1ccc(CCN2C(=O)O[C@@H]3CN(C)C[C@@H]32)cc1 | -2 |
| Cc1ccc(OCC2CCCN(CC3CCOCC3)C2)cc1 (stereo not drawn) | 16.1 |
| COc1ccc(C(=O)C2CCCN(c3nccc(N)n3)C2)c(C)c1 (stereo not drawn) | 5.67 |
| CCN(CC)C(=O)[C@@H]1C[C@@H](NC(=O)c2ccn(C(C)(C)C)c2)CN1C | -4.12 |
| Cc1cccc(=O)n1CCC(=O)N1CC[C@](C)(O)[C@H](C)C1 | 2.81 |
| CNS(=O)(=O)c1ccc(CN2CCCC2c2ccc(F)cc2)cc1 (stereo not drawn) | 11.6 |
| O=C(NCCO)c1coc(Cn2cnc3ccccc32)n1 | -4.48 |
| COc1ccc(Oc2ncccc2C(N)=O)cc1CN1CCCC1 | 0.0453 |
| Clc1cc(N2CCC(N3CCCC3)CC2)nc2[nH]ccc12 | -0.77 |
| COc1ccc(-c2cn(CCn3c(C)cc(C)nc3=O)nn2)cn1 | 6.05 |
| CC(C)=CCN1CCN(CCCc2ccccc2)[C@H]2CS(=O)(=O)C[C@H]21 | -1.06 |
| C1CCC(CNC2CCSCC2)(N2CCOCC2)CC1 | -14.5 |
| Cc1cc2nc(C(C)C)cc(NC(C)c3nncn3C3CCCC3)n2n1 (stereo not drawn) | 8.91 |
| COc1cc(-c2nccn2C(C)CCn2cccn2)cc2c1OCO2 (stereo not drawn) | 0.562 |
| CN(Cc1ccccc1)c1ncccc1CNC1CCSCC1 | -2.84 |
| Cc1nc(N2CCC(O)(c3ccc(F)cc3)CC2)c2c(C)nn(C)c2n1 | -0.503 |
| CN(Cc1csc(-c2cccs2)n1)CC(O)CO (stereo not drawn) | -0.712 |
| CCSCCNc1nc(-c2ccccn2)nc2c1c(C)nn2C | 6.35 |
| CC(C)Cc1noc(CN(C)C(=O)CCNC(=O)c2ccccc2F)n1 | -9.22 |
| COc1ccc(-c2ccncc2)cc1CNC1CCCC1 | -47.7 |

| SMILES | cytotoxicity at 10 µM [%] |
| --- | --- |
| C/C=C(\C)CN1C[C@@H](NC(=O)c2ccc(F)c(F)c2)C[C@H]1C(=O)NCC | 14 |
| O[C@@H]1CN(c2noc(C3CC3)n2)CC[C@H]1c1ccc2ccccc2c1 | 5.11 |
| CCC[C@@H]1CN(C(=O)c2cc3ccccc3cc2O)C[C@H]1N(C)C | -10.2 |
| CCc1ccccc1OCCNCCc1c[nH]cn1 | 4.69 |
| Cc1cc(C)n(CC(=O)N2Cc3cnc(C(C)(C)C)nc3C2)n1 | 3.1 |
| COCCCNCc1cc(O)c2cc(C)cc(C)c2n1 | -6.31 |
| CN1CCCC1CCn1ccnc1-c1nc(-c2ccccc2)no1 (stereo not drawn) | -5.35 |
| CC1CNC(=O)CCN1Cc1cc(O)c2cccc(F)c2n1 (stereo not drawn) | -4.5 |
| Cc1cc(-c2nn(C)c(Cl)c2CN2Cc3ccccc3C(O)C2)no1 (stereo not drawn) | 4.1 |
| CCNC(=O)c1ccnc(NCC2COc3cc(OC)ccc3C2)c1 (stereo not drawn) | 0.145 |
| CN1CCC(Oc2ccc(NC(=O)c3ccccc3Br)cc2)CC1 | -15.6 |
| CCc1ccc(C2NCCc3cc4c(cc32)OCCO4)cc1 (stereo not drawn) | -6.63 |
| Cc1cncc(C2CCCN(C(=O)c3scnc3C)C2)n1 (stereo not drawn) | -2.19 |
| COc1cccc(C(NCc2ccc(SC)cc2)c2nccn2C)c1 (stereo not drawn) | -5.54 |
| Cc1ccc(NC2CCN(C(=O)c3ccc(C)o3)CC2)nn1 | -4.69 |
| Cc1ccc(C(=O)NCCCNc2ccc(C(F)(F)F)cn2)cc1 | -2.34 |
| CCCOCC(=O)NS(=O)(=O)c1ccc2c(c1)OCCCO2 | -5.67 |
| CN1CCOC(CNC(=O)CCCOc2ccccc2F)C1 (stereo not drawn) | -3.15 |
| CC(C)c1nnc2n1CCN(Cc1csc(CC(=O)N(C)C)n1)C2 | -15.9 |
| Cc1nc(C)n(CC2CCCN2CCc2cccs2)n1 (stereo not drawn) | -3.51 |
| CC(C)Oc1ncccc1CNC(=O)N1CCC1c1ccccc1 (stereo not drawn) | -4.92 |
| CCCOc1ccc(CNC2CCCc3c2cnn3CC)cc1OC (stereo not drawn) | -10.8 |
| CN(CCCNC(=O)N1CCCC1c1ccsc1)c1ccccn1 (stereo not drawn) | -4.53 |

| SMILES | cytotoxicity at 10 µM [%] |
| --- | --- |
| CC(O)CN1CCN(C(=O)c2ccc(N(C)C)nn2)CC1 (stereo not drawn) | -13.4 |
| COc1ccccc1C(=O)NC(C)CC(=O)O (stereo not drawn) | -2.43 |
| Cc1nc(C2CCCN(C(=O)c3cccc(S(C)(=O)=O)c3)C2)no1 (stereo not drawn) | -2.33 |
| c1cc(CN2CCCC(c3noc(C4CC4)n3)C2)no1 (stereo not drawn) | -7.57 |
| Clc1ccc(-n2cc(CNC3CCc4ncnn4C3)cn2)cc1 (stereo not drawn) | 0.77 |
| CNc1cc2c(nn1)CCN(C(=O)c1ccoc1)C2 | 4.6 |
| CCNC(=O)[C@@H]1CCCN1[C@@H](C(=O)NC)C1CC1 | -2.39 |
| CCn1c(CN2CCCC(O)(c3ccc(F)cc3)CC2)cnc1SC (stereo not drawn) | -0.466 |
| CCN1C(=O)CCCC12CCCN(C(=O)c1ccncc1F)C2 (stereo not drawn) | -3.27 |
| O=C(c1ccco1)N1CC2(CCNCC2)c2cc(Cl)ccc21 | 0.199 |
| COc1ccc2c(c1)C1(CCN(Cc3nccs3)CC1)N(C)CC2 | -148 |
| COc1cc2cc(C)c(SCCN3CCCCC3)nc2cc1OC | -0.883 |
| CCc1cnc(N2CC[C@H]3[C@@H]2CCC(=O)N3CC2CCOCC2)nc1 | 4.28 |
| CCOCC1CN(CC2CC2)Cc2nn(C)cc21 (stereo not drawn) | -76 |
| O=C1NCC[C@]12CN(Cc1ccncc1)C[C@H]2c1ccccc1 | -147 |
| Cc1cccc(C(=O)N2CCC[C@]3(C[C@@H](OCC4CC4)CO3)C2)n1 | -82.9 |
| O=C(Cc1ccc(F)cc1)N1CCn2cc(Cn3cccn3)nc2C1 | 4.58 |
| COCCN1CCC2(CC1)CN(C(=O)c1ccco1)CCO2 | -1.27 |
| Cc1ccc(CN2CCC3(CC2)C(c2ccccc2)CC(=O)N3C)o1 (stereo not drawn) | -101 |
| COCC1CN(C(=O)COc2ccccc2)Cc2ncn(C)c21 (stereo not drawn) | 0.104 |
| Nc1nc2cn(C3CCCC3)c(=O)c-2c[nH]1 | -14.5 |
